Data set [1] is described as follows: Cmax in BALB/C mouse plasma at 50 mg/kg, ip by LC-MS/MS analysis. Format: ADME, organism-based. To be noted: in vivo. Summed up: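 Female BALB/c mice, 6–8 weeks old, dosed i.p. at 50 mg/kg in 20% […] β-cyclodextrin in saline, 0.1 mL/10 g. Serial blood samples; plasma was methanol-precipitated with an analogue internal standard. LC-MS/MS multiple reaction monitoring, external calibration 2–20,000 nmol/L. Noncompartmental analysis, model 200.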

Data set [2] in a line: Half life in BALB/C mouse liver at 2.5 mg/kg, iv by LC-MS/MS analysis. The format is ADME, organism-based. Summed up:
(§1)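 Female BALB/c mice, 6–8 weeks old, given 2.5 mg/kg i.v. in 10% DMSO, 0.5% Tween 20 in saline. Plasma came from serial bleeds; tissues were homogenized in 2 or 3 volumes PBS. Samples were methanol-precipitated with an analogue internal standard, then LC-MS/MS by multiple reaction monitoring against an 8-point external calibration of 2–20,000 nmol/L. Parameters came from WinNonlin noncompartmental analysis, model 201 for plasma and model 200 for tissues.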

In data set [3] the test system is U-87 MG. To be noted: Homo sapiens, time 24.0 hrs.
Data set [4] in a line: Tmax in BALB/C mouse kidney at 2.5 mg/kg, iv by LC-MS/MS analysis. Format: ADME, organism-based. Summed up:
as §1

Data set [5] relates to U-87 MG. Briefly: Antiproliferative activity against human U-87MG cells harboring PTEN deletion assessed as cell growth inhibition incubated for 96 hrs by SRB assay. Format: functional, U-87MG ATCC. (Sulforhodamine B stains cellular protein and so reports cell mass.)
A further data set relates to MDA-MB-435. The data set is described as follows: Antiproliferative activity against human MDA-MB-435 cells harboring AKT assessed as cell growth inhibition incubated for 96 hrs by SRB assay. Format: functional.
Another data set deals with PC-3. The data set is described as follows: Antitumor activity against PTEN null human PC-3 cells xenografted male Ncr model assessed as body weight loss at 30 mg/kg, ip administered once a daily for 14 days relative to control. Conditions: time 14 day. (A xenograft is tissue or cells of one species grown in another, often human tumour cells in immunodeficient mice.)
Another data set has as its system MDA-MB-468. The data set is described as follows: Antitumor activity against PTEN null human MDA-MB-468 cells xenografted female Ncr model assessed as T/C at 70 mg/kg, ip administered once a daily for 40 days relative to control. Format: functional. To be noted: time 40 day.
Data set [6] deals with U-87 MG. Briefly: Inhibition of recombinant PI3K in human U-87MG cells assessed as phosphorylation of AKT at Thr308 at 5 times of GI50 concentration within 15 mins treatment by immunoblot analysis. Format: cell-based. (In general: In western blotting, separated proteins are transferred to a membrane and probed.)
In data set [7] the test system is OVCAR-3. Briefly: Antitumor activity against human OVCAR-3 cells xenografted female Ncr model assessed as T/C at 30 mg/kg, ip administered daily for 15 days relative to control. Format: functional. Conditions: time 15 day.
Data set [8] can be described thus: AUClast in BALB/C mouse kidney at 2.5 mg/kg, iv by LC-MS/MS analysis. The format is ADME, organism-based. Summed up: as §1
In data set [9] the test system is U-87 MG. Briefly: Antitumor activity against PTEN null human U-87MG cells xenografted female Ncr model assessed as body weight loss at 40 mg/kg, ip administered daily for 14 days relative to control. Conditions: time 14 day.
Data set [10] is described as follows: Tmax in BALB/C mouse plasma at 2.5 mg/kg, iv by LC-MS/MS analysis. Format: ADME, organism-based. Summed up:
as §1

For data set [11], the system named is U-87 MG. The data set is described as follows: Antitumor activity against human U-87MG cells xenografted female Ncr model assessed as ratio of p-AKT Ser473/total AKT at 100 mg/kg, ip by 30 to 60 mins after dosing by electrochemiluminescent immunoassay relative to control. The format is functional, U-87MG ATCC. To be noted: time 30-60 min.
Data set [12] deals with OVCAR-3. Conditions: Homo sapiens, dose 100.0 mg/kg, route ip.

Active and inactive are the calls of the source. A value given as a limit tells only on which side of the number the result lay.

`Oc1cccc(-c2nc(N3CCOCC3)c3oc4ncccc4c3n2)c1` [PI-103]: the highest level in [1] (Cmax) was 6.68 µM. Besides, the half-life (commonly the time needed for the level to fall by half in the phase considered) in data set [2] is 252 min. In addition, the inhibition result with U-87 MG [3], in the data set on U-87 MG [6] and in the data set with OVCAR-3 [12] was “Active” throughout. The figures for the time of peak concentration (Tmax) in data set [4] and in data set [10] were 4.98 min and 0 h, respectively. Moreover, the 50% growth inhibitory concentration (GI50) (in general, the concentration at which growth is held to half of that of the control) in the data set on U-87 MG [5] is 180 nM; with MDA-MB-435, 130 nM. Besides, the Body weight loss in the data set on PC-3 and in the data set on U-87 MG [9] was below 15% in each case. The T/C (usually the ratio of treated to control) in the data set with MDA-MB-468 is reported as 47.2%; with OVCAR-3 [7] it was 62%. The AUC(0-t) (in general, the area under the concentration-time curve up to a stated or last time point) in data set [8] came to 0.453 µM·h. Also, the Activity in the data set on U-87 MG [11] was around 50%.
